# From PubChem BioAssay
# Hits are enriched below; roughly 2.6% of the tested compounds scored in any of these assays.
# PHOSPHO1 inh: inhibitors of human PHOSPHO1 phosphatase. hit rate 1.1% among 290,000. inhibition, % at 13.3 µM. recombinant PHOSPHO1, absorbance phosphatase assay; in the data active means inhibition above about 60%
# Target sequence (Q8TCT1 whole entry, looked up): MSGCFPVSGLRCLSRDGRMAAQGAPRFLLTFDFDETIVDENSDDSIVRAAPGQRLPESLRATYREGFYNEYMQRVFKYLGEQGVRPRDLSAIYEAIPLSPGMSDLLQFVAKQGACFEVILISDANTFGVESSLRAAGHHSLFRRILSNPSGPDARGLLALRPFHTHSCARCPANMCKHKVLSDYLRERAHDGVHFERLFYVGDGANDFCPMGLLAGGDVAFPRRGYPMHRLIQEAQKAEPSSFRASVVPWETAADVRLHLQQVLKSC
# ARFGAP1 inh: inhibitors of rat ARFGAP1; AID 651572; hit rate 0.26% among 360,000; inhibition, % at 16.5 µM; Arfgap1-stimulated ARF1 GTP hydrolysis, GDP FP detection;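 active means inhibition above a per-plate limit, mean inhibition of low control wells plus 3 SD, cut at about 25% in these data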;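 further: 0% = DMSO wells with enzyme and 100% = wells lacking Arfgap1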
# Target sequence (Q62848 1-136 limits assumed): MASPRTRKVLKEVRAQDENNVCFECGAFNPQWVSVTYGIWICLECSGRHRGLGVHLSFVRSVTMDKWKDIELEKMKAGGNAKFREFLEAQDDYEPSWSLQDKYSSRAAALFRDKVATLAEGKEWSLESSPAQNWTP
#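 Material – truncated rat Arfgap1 GAP domain · Buffer or medium – HEPES-based buffer, pH 7.5 · Reagent – human ARF1(Δ1-17)-GTP substrate · Dosing – 16.5 µM single point, 1.26% DMSO · Schedule – GTP hydrolysis reaction 2 h at 25 °C · Technique – GDP detection by fluorescence polarization · Benchmarks – No-Arfgap1 wells (100%) versus DMSO full-reaction wells (0%) · Repeats – single replicate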
# IMP-1 inhibitor: blocks Pseudomonas aeruginosa IMP-1 metallo-beta-lactamase. purified IMP-1, nitrocefin hydrolysis, epi-absorbance fluorescence. inhibition, % at 5.6 µM. hit rate 0.45% among 290,000;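 active means inhibition above the mean plus 3 SD of all compounds in the same screening run, cut at about 4.5% in these data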;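 further: 0% = IMP-1 with DMSO and 100% = DMSO wells lacking enzyme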
#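 System: Purified recombinant IMP-1 metallo-beta-lactamase enzyme | Measured by: Fluorescence quenching readout, ex 480/em 530 nm | Replication: Singlicate | Incubation: 15 min preincubation plus 25 min reaction at 25 °C | Evaluation: Percent inhibition from optical density relative to buffer-blank wells | Benchmarks: DMSO with and without IMP-1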
# VIM-2 inh: blocks Pseudomonas aeruginosa VIM-2 metallo-beta-lactamase. purified VIM-2, nitrocefin hydrolysis, epi-absorbance fluorescence. hit rate 0.89% among 290,000. inhibition, % at 5.6 µM;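 active means inhibition above the mean of all tested compounds plus 3 SD, cutoff set per screening run, cut at about 7.5% in these data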;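 further: red hydrolysis product quenches plate fluorescence so inhibitors raise well fluorescence; 0% = enzyme with DMSO and 100% = DMSO without enzyme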
# ASAP1 inh: inhibitors of human ASAP1 ArfGAP activity. Q9ULH1. ASAP1-stimulated ARF1 GTP hydrolysis, GDP FP detection. inhibition, % at 16.5 µM. hit rate 0.19% among 360,000; in the data active means inhibition above about 25%;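 further: 0% = vehicle with enzyme and substrate and 100% = no enzyme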
# Calb FLC: affects C. albicans growth with fluconazole. C. albicans CaCi-2 (fluconazole-resistant clinical isolate) + fluconazole, Alamar Blue growth, 48 h. growth inhibition, % (test concentration not listed). hit rate 0.57% among 300,000;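 active means growth inhibition above about 58% in most replicates, limit read from the data, passing the limit was not always enough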;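 further: all wells also contain fluconazole at 8 µg/ml as a sub-toxic cotreatment; 0% = median of DMSO wells and 100% = median of geldanamycin control wells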
# VIM-2 inh confirm: VIM-2 inhibition, confirmation assay; AID 1860; hit rate 73% among 200; inhibition, % at 5.6 µM; purified VIM-2 enzyme, nitrocefin absorbance; shares compounds with IMP-1 inhibitor; in the data active means inhibition above about 8%;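 further: 0% = enzyme with vehicle and 100% = no enzyme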
# TEM-1 inh 2: blocks E. coli TEM-1 beta-lactamase, VIM-2 IMP-1 counter-screen; hit rate 50% among 200; inhibition, % at 5.6 µM; shares compounds with IMP-1 inhibitor; nitrocefin absorbance inhibition; AID 2184; in the data active means inhibition above about 0.66%
# IMP-1 inh conf: confirmation of P. aeruginosa IMP-1 metallo-beta-lactamase inhibitors; shares compounds with IMP-1 inhibitor; purified IMP-1 enzyme, absorbance substrate hydrolysis; inhibition, % at 5.6 µM; hit rate 60% among 200; AID 2189; in the data active means inhibition above about 4.9%;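 further: 0% = enzyme with vehicle and 100% = vehicle without enzyme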
# Numbers without * were called inactive; nt = no result given.
SMILES,PHOSPHO1 inh,ARFGAP1 inh,IMP-1 inhibitor,VIM-2 inh,ASAP1 inh,Calb FLC,VIM-2 inh confirm,TEM-1 inh 2,IMP-1 inh conf
CCCCNc1c2c3c(cccc3n(C)c1=O)C(=O)c1ccccc1-2,-26.0,nt,28.2*,22.6*,nt,-11.1,34.1*,52.5*,27.6*
O=c1c2c3c(sc2nc2n1CCCS2)CCCC3,27.0,12.3,-2.8,0.0,-7.3,-16.2,nt,nt,nt
CCNc1c2c3c(cccc3n(C)c1=O)C(=O)c1ccccc1-2,15.4,nt,22.9*,22.4*,nt,1.9,60.0*,69.1*,41.0*
COc1ccc(C(=O)Nc2ccc(/C(C)=N/NC(=O)c3ccncc3)cc2)cc1,28.0,7.3,32.4*,13.6*,-7.2,-1.7,12.3*,-4.7,18.9*
Cc1ccccc1NC(=O)Cc1nc(COC(=O)c2cc(Br)ccc2O)cs1,nt,7.0,nt,nt,3.1,nt,nt,nt,nt
C/C=C/C=C/C(=O)c1cc(C)c(OC(=O)CNC(=O)OC(C)(C)C)c(C)c1O,nt,-3.8,nt,nt,6.1,nt,nt,nt,nt
O=C(COC(=O)CCC(=O)c1ccc(F)cc1)Nc1ccccc1,6.6,5.7,-2.6,-0.5,6.5,-3.6,nt,nt,nt
COc1ccc(CCNC(=O)c2cc3c(=O)n4cccc(C)c4nc3n(Cc3ccco3)c2=N)cc1OC,-10.1,2.0,-5.3,5.3,-6.1,-3.9,nt,nt,nt
COc1ccc(C)cc1NC(=O)C1CCN(S(=O)(=O)c2cccs2)CC1,24.0,-2.5,-1.2,-3.8,5.0,2.7,nt,nt,nt
c1ccc(Nc2ccccc2Nc2ccccn2)nc1,6.3,5.6,50.1*,32.2*,6.2,-6.3,2.6,1.1*,0.8
N#Cc1ccc(C(=O)N2CCCCC2c2cc(C(=O)Nc3ccc4c(c3)OCO4)no2)cc1 (configuration not stated),nt,-2.0,nt,nt,-12.0,nt,nt,nt,nt
CCOc1ccc(Nc2nc(NCCN3CCOCC3)nc(OC)n2)cc1,4.2,-9.1,37.5*,41.7*,-0.8,-5.1,-0.1,-3.9,-1.4
CCN1/C(=C/C=C/c2oc3ccc4ccccc4c3[n+]2CC)Oc2ccc3ccccc3c21,11.9,nt,33.0*,13.4*,nt,21.9,9.9*,18.3*,13.7*
O=C(O)c1ccccc1-c1ccc(/C=C/c2cc(C(F)(F)F)[nH]c(=O)n2)o1,-64.3,4.0,5.5*,8.2*,0.9,-9.0,14.8*,37.4*,11.1*
NC(=O)c1ncn([C@@H]2O[C@H](C(=O)N[C@H](Cc3ccccc3)C(=O)N3CCN(c4ccc(Cl)cn4)CC3)[C@@H](O)[C@H]2O)n1,nt,5.5,nt,nt,0.3,nt,nt,nt,nt
Cn1c(=O)c(NCCO)c2c3c(cccc31)C(=O)c1ccccc1-2,27.6,11.6,95.7*,90.2*,7.6,-10.0,108.1*,157.9*,95.2*
Cc1ccc(-n2cccc2C(=O)NS(=O)(=O)c2ccc(C)cc2)cc1,7.8,-6.5,-5.2,-1.7,-1.9,-17.2,nt,nt,nt
Cc1ccccc1CN1C(=O)CN(S(C)(=O)=O)CC1(C)C(=O)NC(C)C (configuration not stated),nt,-0.7,nt,nt,7.2,nt,nt,nt,nt
Cn1c(=O)c(NCCc2ccccc2)c2c3c(cccc31)C(=O)c1ccccc1-2,16.2,3.5,36.3*,36.6*,-8.8,20.7,28.4*,63.9*,23.7*
O/C=c1\ccc2cccc3nc(C(F)(F)F)nc1c23,2.5,1.0,6.8*,21.2*,5.2,2.1,32.9*,5.0*,10.8*
O=[N+]([O-])c1ccc(S(=O)(=O)Nc2nc(-c3ccccc3)cs2)cc1,nt,0.7,-1.3,0.3,7.9,26.6,nt,nt,nt
COc1ccc(C(=O)Cn2c(Cl)nc3c2c(=O)n(C)c(=O)n3C)cc1,32.7,-4.2,-1.9,-0.8,-4.1,12.0,nt,nt,nt
CCN(CC)c1ccc2c(-c3ccc(S(=O)(=O)O)cc3S(=O)(=O)[O-])c3ccc(=[N+](CC)CC)cc-3oc2c1,18.7,nt,104.5*,104.5*,nt,-74.9,85.5*,150.2*,80.5*
Oc1ccc(Cn2ccnc2)c2cccnc12,20.8,-8.6,26.1*,10.3*,-3.5,13.2,20.7*,-2.6,43.8*
O=C(NCC1CCN(Cc2ccccc2)CC1)[C@H]1O[C@@H](n2ccc(=O)[nH]c2=O)[C@H](O)[C@@H]1O,nt,-15.2,nt,nt,7.5,nt,nt,nt,nt
